Data from ChEMBL document CHEMBL1127613, “Synthesis and pharmacological properties of 11-hydroxy-3-(1',1'-dimethylheptyl)hexahydrocannabinol: a high-affinity cannabinoid agonist” (1994).

Tests used:
Format in all cases: functional
Mus musculus [1] = test: Compound was evaluated for reduction of rectal temperature at 60 min in mouse when administered intravenously; details: iv, 1 h
Method in brief: (§1)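 Mice given the analog by intravenous injection, then run through a tetrad. Spontaneous activity is scored at 5–15 min, tail-flick at 20 min, rectal temperature at 60 min and ring immobility at 90 min after injection. ED50 comes from log dose–response linear regression over n = 4–7 active doses, with standard error estimated by ALLFIT.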

Mus musculus [2] = test: Compound was evaluated for inhibition of spontaneous activity at 5-15 min in mouse when administered intravenously; details: iv; method in brief: as §1
Mus musculus [3] = test: Compound was evaluated for inhibition of tail-flick response at 20 min in mouse when administered intravenously; details: iv; method in brief: as §1
Mus musculus [4] = test: Compound was evaluated for production of ring immobility at 90 min in mouse when administered intravenously; details: iv, 1.5 h; method in brief: as §1

Compound: CCCCCCC(C)(C)c1cc(O)c2c(c1)OC(C)(C)[C@@H]1CC[C@@H](CO)C[C@@H]21
- ED50 (Mus musculus [1]): 0.037 mg/kg
- ED50 (Mus musculus [2]): 0.0054 mg/kg
- ED50 (Mus musculus [3]): 0.0018 mg/kg
- ED50 (Mus musculus [4]): 0.027 mg/kg

Compound: CCCCCCC(C)(C)c1cc(O)c2c(c1)OC(C)(C)[C@H]1CC[C@H](CO)C[C@H]21
- ED50 (Mus musculus [1]): 6.9 mg/kg
- ED50 (Mus musculus [2]): 0.77 mg/kg
- ED50 (Mus musculus [3]): 0.58 mg/kg
- ED50 (Mus musculus [4]): 2.5 mg/kg

Compound: CCCCCc1cc(O)c2c(c1)OC(C)(C)C1CCC(C)=C[C@@H]21 (single isomer, unassigned) [DRONABINOL]
- ED50 (Mus musculus [1]): 1.42 mg/kg
- ED50 (Mus musculus [2]): 1.01 mg/kg
- ED50 (Mus musculus [3]): 1.42 mg/kg
- ED50 (Mus musculus [4]): 1.51 mg/kg
